HTRA1 inh – blocks human HTRA1 serine peptidase | Q92743 | recombinant HTRA1, FP-rhodamine activity-based probe, fluorescence polarization | inhibition, % at 5.96 µM | hit rate 0.5% among 340,000; in the data active means inhibition above about 36%;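 further: 0% = enzyme with DMSO and 100% = wells lacking enzyme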
Tn6 DDE FP – DD(E)-Tn6 binding inhibition, primary FP screen; hit rate 0.21% among 370,000; inhibition, % at 8.3 µM; Fibrin DD(E) TRITC-Tn6 fluorescence polarization displacement; P02675; AID 720509;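 active means inhibition above a per-campaign cutoff: mean of compounds within control limits plus 3 SD, cut at about 15% in these data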;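 further: 0% = median of all compound wells on the plate and 100% = blocking peptide control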
DDE Tn7 FP inh – DD(E)-Tn7 binding inhibition, primary FP screen; P02675; inhibition, % at 8.3 µM; FP displacement of FITC-Tn7 peptide from fibrin DD(E); 0% = median of compound wells per plate; hit rate 0.13% among 370,000;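 active means inhibition above the mean of compounds falling within the control limits plus 3 SD of them, cut at about 14% in these data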;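 further: 0% = plate median of compound wells and 100% = 10 µM Aha-Tn7 peptide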
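Assay system: human fibrin DD(E). Input: DD(E) 2 µM final. Medium: Tris buffer with calcium and detergent, pH 7.8. Compound dosing: single point at 8.3 µM. Timing: 10 min plus 3 h, room temperature. Technique: fluorescence polarization of the labelled Tn7 tracer. Read-out: percent inhibition. Replicates: singlicate testing.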
ABHD4 inh – ABHD4 (mouse) inhibition, primary FP screen; hit rate 0.54% among 370,000; inhibition, % at 8.92 µM; AID 720543; purified mABHD4, FP-Rh probe fluorescence polarization;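 active means inhibition exceeding the mean over every tested compound plus 3 SD, cut at about 30% in these data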;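 further: 0% = plate median of compound wells and 100% = S159A mutant with DMSO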
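Doses – 8.92 µM, single dose · Material – wild-type mouse ABHD4 protein · Replication – single well per compound (singlicate) · Measure – percent inhibition of probe binding, normalized to plate controls · Schedule – 45 min compound pre-incubation plus 60 min probe step, 25 °C · Detection – fluorescence polarization with parallel and perpendicular emission, 525/598 nm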
SIAE inh – human SIAE inhibition, primary screen. SIAE FP-Rh probe binding, fluorescence polarization. inhibition, % at 9.66 µM. Q9HAT2. AID 1053197. hit rate 0.69% among 370,000;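 active means inhibition above a cutoff: mean of compounds within the control limits plus 3 SD of those, cut at about 17% in these data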;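 further: 0% = plate median of compound wells and 100% = probe without SIAE protein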
Target sequence (Q9HAT2 whole entry, looked up): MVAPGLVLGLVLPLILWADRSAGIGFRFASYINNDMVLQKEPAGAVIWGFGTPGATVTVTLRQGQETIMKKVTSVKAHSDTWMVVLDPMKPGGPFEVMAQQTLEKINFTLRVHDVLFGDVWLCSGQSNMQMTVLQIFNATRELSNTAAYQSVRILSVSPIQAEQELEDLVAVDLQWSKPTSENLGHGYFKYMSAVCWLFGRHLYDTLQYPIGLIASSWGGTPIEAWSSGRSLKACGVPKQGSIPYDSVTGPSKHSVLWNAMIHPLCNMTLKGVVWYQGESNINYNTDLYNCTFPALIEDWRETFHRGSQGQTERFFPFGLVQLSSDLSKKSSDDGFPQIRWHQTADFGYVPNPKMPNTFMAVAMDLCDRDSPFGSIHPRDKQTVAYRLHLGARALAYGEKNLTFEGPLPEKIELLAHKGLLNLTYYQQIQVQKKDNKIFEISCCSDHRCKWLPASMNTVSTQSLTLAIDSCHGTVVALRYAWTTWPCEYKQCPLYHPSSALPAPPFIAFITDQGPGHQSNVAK
TCR CD3 inh – blocks the human TCR-CD3 interaction. TAMRA-labeled TCR probe fluorescence, biochemical. inhibition, % at 9.4 µM. hit rate 0.37% among 360,000; in the data active means inhibition above about 19%;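 further: recombinant mutant TCR 2C K166C tagged with TAMRA read by polarization; 0% = receptor in buffer alone and 100% = receptor with positive control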
mABHD4 conf – ABHD4 (mouse) inhibition, FP confirmation. inhibition, % at 8.92 µM. purified mABHD4, FP-Rh probe fluorescence polarization. shares compounds with ABHD4 inh. AID 720658. hit rate 55% among 1,800;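 active means mean inhibition across replicates above the hit cutoff set in the primary screen, cut at about 30% in these data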;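 further: 0% = wild-type ABHD4 with DMSO and 100% = catalytically dead S159A mutant with DMSO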
* marks the source's active call; other numbers are inactive results; nt = no result shown. A selection: hits, their analogues and other compounds. The true share with any hit is near 1.8%.

SMILES	HTRA1 inh	Tn6 DDE FP	DDE Tn7 FP inh	ABHD4 inh	SIAE inh	TCR CD3 inh	mABHD4 conf
CCOc1cccc(C=NNc2ccc(S(=O)(=O)Nc3ccccc3C(=O)O)cc2[N+](=O)[O-])c1O	14	-6	1	62*	-1	3	66*
C=C1CC2C(=O)N(Cc3ccccc3)C(C(=O)OCC)(C(=O)OCC)C1N2C(=O)OC(C)(C)C (stereo not drawn)	-6	-3	-5	-2	1	5	nt
CSc1ccc(C=NNc2ccc(S(=O)(=O)Nc3ccccc3C(=O)O)cc2[N+](=O)[O-])cc1	16	-3	-7	32*	12	-1	78*
Cn1nnc(NC(=O)c2cccc([N+](=O)[O-])c2)n1	-1	-1	4	0	14	-7	nt
Cc1cccc(N2C(=O)SC(N(C)c3ccccc3)C2=O)c1 (stereo not drawn)	-12	-8	-5	64*	-1	-5	-9
O=C(O)c1ccc(Cl)c(S(=O)(=O)Nc2ccccc2Cc2ccccc2)c1	-9	1	7	30*	-10	-2	28
CCC(CC)C(=O)Nc1cccc(C(=O)Nc2ccc(S(N)(=O)=O)cc2)c1	-2	-3	0	-9	-11	4	nt
CCN(CC)S(=O)(=O)c1ccc(N2CCOCC2)c(NC(=O)c2c3c(nc4ccccc24)CCC3)c1	10	-6	0	34*	1	3	30*
Cc1cc(NC(=O)CSc2nnnn2C)n(-c2ccccc2)n1	-7	5	-7	56*	4	6	0
O=C(O)CC/C(=C\c1ccc(N2CCCC2)c([N+](=O)[O-])c1)c1nc2ccccc2s1	10	3	-5	46*	-14	-8	51*
C/C(O)=C\c1nc2ccccc2oc1=O	10	-1	-5	37*	-1	9	-4
O=C(CCCN1C(=O)/C(=C\c2ccco2)SC1=S)Nc1ccc(O)cc1C(=O)O	5	-9	2	46*	6	8	7
CN(C)c1ccc(/C=C(\NC(=O)c2ccccc2)C(=O)NCCN2CCOCC2)cc1	-14	-12	-11	-47	0	-15	nt
c1ccc2c(c1)ccc1ccccc12	4	4	0	-4	0	-1	nt
CC(C)C(=O)Nc1nnc(Cc2c[nH]c3ccccc23)s1	3	4	0	-5	-1	7	nt
COC(=O)c1ccccc1NC(=S)NC(=O)COc1ccccc1	-17	1	3	3	-1	1	nt
NNc1nc2c(F)cccc2s1	24	2	-14	77*	11	-5	32*
CC(=O)c1ccc(OCCCC(=O)Nc2cc(S(=O)(=O)N3CCCCC3)ccc2C)cc1	-9	-3	1	-3	6	-2	nt
CCOC(=O)c1ccc(N2NC(=O)/C(=C/c3ccc(OC(=O)c4ccco4)c(OC)c3)C2=O)cc1	nt	-2	-1	33*	4	-2	12
COC(=O)c1sccc1NC(=O)Nc1ccc(C)c(C)c1	-21	6	-2	-8	0	4	nt
F[B-](F)(F)COCc1ccccc1C#Cc1ccccc1	nt	-3	4	77*	0	-3	79*
Cc1ccc(NS(=O)(=O)c2ccc(Cl)c(N=Nc3c(O)[nH]c(=O)[nH]c3=O)c2)cc1Cl	1	5	5	31*	5	0	48*
O=C1/C(=C/C=C/c2ccco2)SC(=S)N1c1ccc(O)cc1	23	-6	-12	37*	9	10	-42
C[C@@H]1C=CCCO[C@]12C(=O)N(CC1CC1)c1cccc(Br)c12	nt	3	-1	40*	9	4	40*
C(=N\Nc1nc2ccccc2[nH]1)/c1ccccn1	34	-9	-1	34*	3	-6	32*
SMILES	HTRA1 inh	Tn6 DDE FP	DDE Tn7 FP inh	ABHD4 inh	SIAE inh	TCR CD3 inh	mABHD4 conf
Clc1ccc(-c2nc3c4ccccc4ccn3c2Cc2ccsc2)cc1	nt	1	2	-10	-2	0	nt
O=C1NN(c2ccccc2)C(=O)/C1=C\c1ccc(-c2cc([N+](=O)[O-])ccc2O)o1	15	1	-6	34*	2	0	44*
O=C1C(=Cc2ccco2)C(=O)c2ccccc21	25	-4	4	35*	3	3	28
Cc1ccc(/C=C2/C(=O)c3ccc(C(=O)O)cc3C2=O)o1	22	-6	-3	34*	-23	4	-6
CC(=O)c1ccc(NC(=O)c2cccc(N3C(=O)c4ccccc4C3=O)c2)cc1	-3	nt	nt	nt	nt	nt	nt
CCOc1cc(C(=O)NCC(C)(C)CNC(=O)c2cc(OCC)c(OCC)c(OCC)c2)cc(OCC)c1OCC	nt	7	-8	36*	-5	-4	34*
Cc1cccc(N2CCN(C(=O)CCNS(=O)(=O)c3ccc4c(c3)oc(=O)n4C)CC2)c1C	6	0	-6	0	-2	3	nt
CCc1c(C(=O)C(C)O)c2n3c1CCC[C@@H]3CC2 (stereo partly drawn)	nt	4	-1	7	9	nt	nt
COc1ccc(CN(CCN2CCOCC2)C(=O)c2ccccc2C)cc1OC	nt	4	0	4	0	nt	nt
NC(=S)N/N=C1\c2ccccc2-c2c(C(=O)O)cccc21	-2	-5	-8	42*	-29	9	47*
O=C(NN1C(=O)/C(=C/C=C/c2ccco2)SC1=S)c1ccncc1	nt	1	-3	49*	15	16	13
COc1cc([N+](=O)[O-])c2ncsc2c1	2	-6	4	-3	4	4	nt
CCCCCCCCN1C(=O)[C@@H](CC(=O)NCCc2ccccc2OC)C[C@@]2(C(=O)OC)C1=C[C@H](C(C)C)O[C@@H]2C1CC1	nt	-8	-7	-8	9	nt	nt
Cc1cc(C)cc(NC(=O)CSc2nnc(-c3ccccc3)n2N)c1	-2	-4	0	-16	-4	9	nt
CCCCCC(=O)NNC(=S)NC(C)=O	-1	-1	0	-9	-9	-6	nt
Cc1cc(N)n(-c2ccc(C(=O)O)cc2)n1	7	5	-4	-2	1	-1	nt
S=C(NC1CCCCC1)N(CCc1nc2ccccc2[nH]1)C1CCCC1	-23	-1	6	51*	-1	3	53*
CN(C)C1(CN=Cc2cc(Cl)cc([N+](=O)[O-])c2O)CCCCC1	34	-12	4	36*	8	-7	45*

Screening data from PubChem BioAssay.
